ChEMBL document CHEMBL4477166, “18β-Glycyrrhetinic Acid Derivatives Possessing a Trihydroxylated A Ring Are Potent Gram-Positive Antibacterial Agents” (2016)
The source made the active and inactive calls.

Key:
Staphylococcus aureus [1] = assay: Upregulation of hla expression in Staphylococcus aureus ATCC 25923 at 0.5 times MIC by qRT-PCR analysis relative to control; type: functional, organism-based
Method in brief: (§1)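 Bacteria were grown in broth with compound at 0.5 × MIC or vehicle to exponential phase (OD620 = 0.4) and then pelleted. Total RNA was reverse-transcribed, and SYBR-based real-time PCR was run against housekeeping genes. Relative expression versus control was calculated by 2^−ΔΔCT. Mean ± SEM, n = 3, significance at p < 0.05.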

Bacillus subtilis [2] = assay: Reduction in mmD expression in Bacillus subtilis ATCC 6051 at 0.5 times MIC by qRT-PCR analysis relative to control; type: functional, organism-based; method in brief: as §1
Streptomyces scabiei [3] = assay: Antibacterial activity against Streptomyces scabiei CGMCC4.7610246 at 0.5 times MIC by time-kill analysis; type: functional, organism-based
Method in brief: (§2)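 Killing kinetics for S. scabies in oat bran broth at 28 °C, starting at 5 × 10⁵ CFU/mL. Exposure was 0.5×, 1×, 2× or 4× MIC, with negative and positive controls. Samples of 1 mL were withdrawn at 0, 4, 8, 16, 24 and 36 h, serially diluted and plated, and survival was calculated from colony counts. Performed in triplicate.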

Bacillus subtilis [4] = assay: Upregulation of yqhB expression in Bacillus subtilis ATCC 6051 at 0.5 times MIC by qRT-PCR analysis relative to control; type: functional, organism-based; method in brief: as §1
Staphylococcus aureus [5] = assay: Upregulation of seaR expression in Staphylococcus aureus ATCC 25923 at 0.5 times MIC by qRT-PCR analysis relative to control; type: functional, organism-based; method in brief: as §1
Staphylococcus aureus [6] = assay: Inhibition of lytM expression in methicillin-resistant Staphylococcus aureus at 0.5 times MIC by qRT-PCR analysis; type: functional, organism-based
Method in brief: (§3)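 MRSA grown in broth containing either 0.5 × MIC of test compound or vehicle alone. Cells harvested at exponential phase (OD₆₂₀ = 0.4). Total RNA reverse-transcribed, then SYBR-based real-time PCR run. Relative expression computed by the 2^−ΔΔCT method against the vehicle control or the parent-acid-treated group. Mean ± SEM, n = 3; significance set at p < 0.05.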

Staphylococcus aureus [7] = assay: Increase in fmhB expression in methicillin-resistant Staphylococcus aureus at 0.5 times MIC by qRT-PCR analysis relative to control; type: functional, organism-based; method in brief: as §3
Bacillus subtilis [8] = assay: Antibacterial activity against Bacillus subtilis ATCC 6051 at 0.5 times MIC by time-kill analysis; type: functional, organism-based
Method in brief: (§4)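 Time-kill in LB at 37 °C. B. subtilis or S. aureus suspensions were set at 5 × 10⁵ CFU/mL and exposed to 0.5×, 1×, 2× and 4× MIC alongside negative and positive controls. Samples of 1 mL were taken at 0, 2, 4, 6, 8, 12 and 24 h, serially diluted and plated for viable counts, and survival was calculated. Three repeats.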

Staphylococcus aureus [9] = assay: Down regulation of mecA gene in methicillin-resistant Staphylococcus aureus at 0.5 times MIC by qRT-PCR analysis relative to control; type: functional, organism-based; method in brief: as §3
Staphylococcus aureus [10] = assay: Inhibition of seaR expression in methicillin-resistant Staphylococcus aureus at 0.5 times MIC by qRT-PCR analysis relative to control; type: functional, organism-based; method in brief: as §3
Streptomyces scabiei [11] = assay: Antibacterial activity against Streptomyces scabiei CGMCC4.7610246 by time-kill analysis; type: functional, organism-based; method in brief: as §2
Staphylococcus aureus [12] = assay: Antibacterial activity against Staphylococcus aureus ATCC 25923 by time-kill analysis; type: functional, organism-based; method in brief: as §4
Staphylococcus aureus [13] = assay: Reduction in narG expression in Staphylococcus aureus ATCC 25923 at 0.5 times MIC by qRT-PCR analysis relative to control; type: functional, organism-based; method in brief: as §1
Bacillus subtilis [14] = assay: Upregulation of lytF expression in Bacillus subtilis ATCC 6051 at 0.5 times MIC by qRT-PCR analysis; type: functional, organism-based; method in brief: as §1
Streptomyces scabiei [15] = assay: Antibacterial activity against Streptomyces scabiei CGMCC4.7610246 by microdilution assay; type: functional
Method in brief: (§5)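 Turbidimetric broth microdilution. Log-phase cells were washed and resuspended in broth (LB at 37 °C for B. subtilis and S. aureus; oat bran broth at 28 °C for S. scabies) and seeded at 1 × 10⁵ CFU/mL. Twofold serial dilutions were made with DMSO ≤1% (v/v). A620 was read, then plates were incubated with vigorous shaking. MIC was the lowest concentration with no apparent growth versus vehicle-only medium without cells. Run in triplicate.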

Staphylococcus aureus [16] = assay: Inhibition of hla expression in methicillin-resistant Staphylococcus aureus at 0.5 times MIC by qRT-PCR analysis relative to control; type: functional, organism-based; method in brief: as §3
Bacillus subtilis [17] = assay: Upregulation of ykuD expression in Bacillus subtilis ATCC 6051 at 0.5 times MIC by qRT-PCR analysis; type: functional, organism-based; method in brief: as §1
Pseudomonas aeruginosa [18] = assay: Antibacterial activity against Pseudomonas aeruginosa at 100 uM measured after 5 to 6 hrs by microdilution assay; type: functional, organism-based
Bacillus subtilis [19] = assay: Antibacterial activity against Bacillus subtilis ATCC 6051 by microdilution assay; type: functional; method in brief: as §5
Pseudomonas aeruginosa [20] = assay: Antibacterial activity against multi-drug resistant Pseudomonas aeruginosa at 100 uM measured after 5 to 6 hrs by microdilution assay; type: functional, organism-based
Method in brief: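 Log-phase cells seeded at 1 × 10⁵ CFU/mL. Single-dose screen at 100 μM, with DMSO cosolvent at most 1% v/v. Growth measured turbidimetrically at 620 nm, before and after incubation with vigorous shaking.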

Escherichia coli = assay: Antibacterial activity against Escherichia coli at 100 uM measured after 5 to 6 hrs by microdilution assay; type: functional, organism-based
Staphylococcus aureus [21] = assay: Increase in fmhB expression in Staphylococcus aureus ATCC 25923 at 0.5 times MIC by qRT-PCR analysis relative to 18-beta-glycyrrhetinic acid; type: functional, organism-based; method in brief: as §1
Staphylococcus aureus [22] = assay: Increase in fmhB expression in Staphylococcus aureus at 0.5 times MIC by qRT-PCR analysis relative to 18-beta-glycyrrhetinic acid; type: functional, organism-based; method in brief: as §1
Staphylococcus aureus [23] = assay: Reduction in narG expression in methicillin-resistant Staphylococcus aureus at 0.5 times MIC by qRT-PCR analysis relative to control; type: functional, organism-based; method in brief: as §3
Staphylococcus aureus [24] = assay: Effect on lytM expression in Staphylococcus aureus ATCC 25923 at 0.5 times MIC by qRT-PCR analysis; type: functional, organism-based; method in brief: as §1
Staphylococcus aureus [25] = assay: Down regulation of mecA gene in methicillin-resistant Staphylococcus aureus at 0.5 times MIC by qRT-PCR analysis relative to 18-beta-glycyrrhetinic acid; type: functional, organism-based; method in brief: as §3
Staphylococcus aureus [26] = assay: Antibacterial activity against Staphylococcus aureus ATCC 25923 at 0.5 times MIC by time-kill analysis; type: functional, organism-based; method in brief: as §4
Bacillus subtilis [27] = assay: Upregulation of yhdT expression in Bacillus subtilis ATCC 6051 at 0.5 times MIC by qRT-PCR analysis relative to control; type: functional, organism-based; method in brief: as §1
Bacillus subtilis [28] = assay: Antibacterial activity against Bacillus subtilis ATCC 6051 by time-kill analysis; type: functional, organism-based; method in brief: as §4
Staphylococcus aureus [29] = assay: Antibacterial activity against methicillin-resistant Staphylococcus aureus by microdilution assay; type: functional
Method in brief: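 Log-phase cells seeded at 1 × 10⁵ CFU/mL. Twofold serial dilutions made in broth with DMSO cosolvent, at most 1% v/v. Turbidity read at 620 nm before and after incubation with vigorous shaking. MIC is the lowest concentration with no apparent growth versus the medium-plus-vehicle control. Run in triplicate.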

Staphylococcus aureus [30] = assay: Antibacterial activity against Staphylococcus aureus ATCC 25923 by microdilution assay; type: functional; method in brief: as §5
Staphylococcus aureus [31] = assay: Increase in fmhB expression in Staphylococcus aureus ATCC 25923 at 0.5 times MIC by qRT-PCR analysis relative to control; type: functional, organism-based; method in brief: as §1

CCOC(=O)[C@@]1(C)CC[C@]2(C)CC[C@]3(C)C(=CC[C@@H]4[C@@]5(C)[C@@H](O)[C@H](O)[C@H](O)C(C)(C)[C@@H]5CC[C@]43C)[C@@H]2C1
active: Activity (Staphylococcus aureus [1]) | Activity (Bacillus subtilis [2]) | Activity (Bacillus subtilis [4]) | Activity (Staphylococcus aureus [5]) | inhibition (Staphylococcus aureus [6]) | Activity (Staphylococcus aureus [7]) | Activity (Staphylococcus aureus [9]) | inhibition (Staphylococcus aureus [10]) | Activity (Streptomyces scabiei [11]) Dose-dependent effect | Activity (Staphylococcus aureus [12]) Dose-dependent effect | Activity (Staphylococcus aureus [13]) | Activity (Bacillus subtilis [14]) | inhibition (Staphylococcus aureus [16]) | Activity (Bacillus subtilis [17]) | Activity (Staphylococcus aureus [21]) | Activity (Staphylococcus aureus [22]) | Activity (Staphylococcus aureus [23]) | Activity (Staphylococcus aureus [25]) | Activity (Bacillus subtilis [27]) | Activity (Bacillus subtilis [28]) Dose-dependent effect | Activity (Staphylococcus aureus [31])
1 µg/mL: MIC (Staphylococcus aureus [29]) | MIC (Staphylococcus aureus [30])
2 µg/mL: MIC (Bacillus subtilis [19])
4.1 µg/mL: MIC (Streptomyces scabiei [15])
inactive: Activity (Streptomyces scabiei [3]) | Activity (Bacillus subtilis [8]) | Activity (Pseudomonas aeruginosa [18]) | Activity (Pseudomonas aeruginosa [20]) | Activity (Escherichia coli) | Activity (Staphylococcus aureus [24]) | Activity (Staphylococcus aureus [26])
